# Experimental data: ChEMBL document CHEMBL4393678, “Novel Tetrahydroquinazolinamines as Selective Histamine 3 Receptor Antagonists for the Treatment of Obesity” (J Med Chem, 2019)
# Activity calls are given as the source filed them. No cut-off for these calls is given here.
# Assays:
# [1] = target: T1, Muscarinic acetylcholine receptor M5 (Homo sapiens) (UniProt P08912); test: Antagonist activity at M5R (unknown origin) expressed in HEK293 cells harboring luc2P/NFAT-RE plasmid at 10 uM after 6 to 8 hrs by luciferase reporter gene assay; type: cell-based
# T1 sequence (whole entry): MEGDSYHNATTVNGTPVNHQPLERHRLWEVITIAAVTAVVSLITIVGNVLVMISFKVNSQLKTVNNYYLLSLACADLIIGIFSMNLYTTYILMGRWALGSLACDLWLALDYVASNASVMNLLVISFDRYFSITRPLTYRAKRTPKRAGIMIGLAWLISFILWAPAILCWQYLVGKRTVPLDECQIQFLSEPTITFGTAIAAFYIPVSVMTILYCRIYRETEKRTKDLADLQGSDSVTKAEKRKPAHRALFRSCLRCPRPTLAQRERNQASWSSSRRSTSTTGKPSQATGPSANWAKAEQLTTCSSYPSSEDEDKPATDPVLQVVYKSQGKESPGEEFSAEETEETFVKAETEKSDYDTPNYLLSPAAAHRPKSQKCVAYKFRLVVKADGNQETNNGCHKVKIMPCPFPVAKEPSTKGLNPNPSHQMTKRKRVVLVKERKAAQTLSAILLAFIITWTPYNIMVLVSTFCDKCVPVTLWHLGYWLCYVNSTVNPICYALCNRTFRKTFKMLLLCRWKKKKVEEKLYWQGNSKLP
# Summary of the method: (§1)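 NFAT-RE luciferase assay in HEK293T cells transiently co-transfected with luc2P/NFAT-RE plasmid and receptor plasmid. Cells plated in DMEM and incubated overnight at 37 °C, 5% CO₂. Compounds and reference ligands applied for 6-8 h. Luciferase read after adding Bright-Glo substrate (1 mg/ml final).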
# [2] = Protein binding in C57BL/6J mouse plasma by equilibrium dialysis method; type: ADME, cell-free; settings: read-out: PPB (converted)
# Summary of the method: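 Plasma protein binding and unbound fraction in mouse brain tissue homogenate measured by equilibrium dialysis.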
# Mus musculus [3] = test: Anti-obesity activity in high fat diet-induced obese C57BL/6J mouse model assessed as reduction in body fat mass at 10 mg/kg, po measured after 6 weeks relative to control by NMR-based magnetic resonance imaging analysis; type: functional
# Summary of the method: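 Male C57BL/6J mice on high-fat diet dosed orally for six weeks against a vehicle-treated high-fat diet group and a chow group. Body composition (fat mass, lean mass, % body fat) measured by EchoMRI live scanning. n=5-6. One-way ANOVA with Newman-Keuls test.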
# [4] = target: D(1A) dopamine receptor (Homo sapiens) (UniProt P21728); test: (§2) Antagonist activity at Gs-coupled D1 receptor (unknown origin) expressed in HEK293T cells assessed as reduction in histamine-induced inhibition of forskolin-stimulated cAMP accumulation preincubated for 10 to 15 followed by histamine addition for 10 mins and subsequent forskolin-stimulation by Glo-sensor assay; type: functional, cell-based
# Chain of D(1A) dopamine receptor (Homo sapiens) (P21728 whole entry): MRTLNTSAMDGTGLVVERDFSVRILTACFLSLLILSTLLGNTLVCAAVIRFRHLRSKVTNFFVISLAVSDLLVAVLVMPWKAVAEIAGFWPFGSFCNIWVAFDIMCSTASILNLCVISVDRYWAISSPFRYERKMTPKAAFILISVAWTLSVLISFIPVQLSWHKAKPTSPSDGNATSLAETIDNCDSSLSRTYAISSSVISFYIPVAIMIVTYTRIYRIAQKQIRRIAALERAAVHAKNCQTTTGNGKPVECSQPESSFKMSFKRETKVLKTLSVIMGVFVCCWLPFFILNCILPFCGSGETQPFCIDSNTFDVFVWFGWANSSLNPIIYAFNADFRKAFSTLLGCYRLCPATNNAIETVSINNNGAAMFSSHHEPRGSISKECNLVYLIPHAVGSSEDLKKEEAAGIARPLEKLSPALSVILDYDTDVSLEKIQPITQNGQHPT
# [5] = target: Kappa-type opioid receptor (Homo sapiens) (UniProt P41145); test: Agonist activity at Gi-coupled KOR (unknown origin) expressed in HEK293T cells assessed as inhibition of forskolin-stimulated cAMP accumulation preincubated for 10 to 15 followed by forskolin-stimulation by Glo-sensor assay; type: functional, cell-based
# Chain of Kappa-type opioid receptor (Homo sapiens) (P41145 whole entry): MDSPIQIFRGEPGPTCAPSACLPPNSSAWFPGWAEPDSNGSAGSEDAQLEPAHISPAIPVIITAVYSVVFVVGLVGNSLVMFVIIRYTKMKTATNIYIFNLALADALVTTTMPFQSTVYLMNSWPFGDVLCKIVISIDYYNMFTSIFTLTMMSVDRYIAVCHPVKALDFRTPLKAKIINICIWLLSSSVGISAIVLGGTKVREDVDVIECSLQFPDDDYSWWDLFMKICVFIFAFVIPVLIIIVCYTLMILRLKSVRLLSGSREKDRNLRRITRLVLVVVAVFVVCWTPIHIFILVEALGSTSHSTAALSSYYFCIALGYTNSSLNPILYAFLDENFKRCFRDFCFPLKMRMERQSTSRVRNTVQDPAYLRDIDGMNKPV
# [6] = target: T2, G-protein coupled bile acid receptor 1 (Homo sapiens) (UniProt Q8TDU6); test: as §2, with “GPBAR1” for “D1 receptor”; type: functional, cell-based
# T2 sequence (whole entry): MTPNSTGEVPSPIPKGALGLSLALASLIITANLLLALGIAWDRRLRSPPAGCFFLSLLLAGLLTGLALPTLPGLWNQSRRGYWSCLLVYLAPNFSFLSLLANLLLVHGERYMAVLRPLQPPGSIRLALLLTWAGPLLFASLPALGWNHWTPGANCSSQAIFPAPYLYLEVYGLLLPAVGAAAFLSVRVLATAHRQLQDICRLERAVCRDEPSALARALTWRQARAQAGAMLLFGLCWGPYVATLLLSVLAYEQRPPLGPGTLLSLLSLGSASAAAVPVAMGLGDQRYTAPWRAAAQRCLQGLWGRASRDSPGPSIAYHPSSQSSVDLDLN
# [7] = target: D(1A) dopamine receptor (Homo sapiens) (UniProt P21728); test: Agonist activity at Gs-coupled D1 receptor (unknown origin) expressed in HEK293T cells assessed as inhibition of forskolin-stimulated cAMP accumulation preincubated for 10 to 15 followed by forskolin-stimulation by Glo-sensor assay; type: functional, cell-based
# Mus musculus [8] = test: Anti-obesity activity in 16 hrs fasted db/db-induced obese C57BL/6J mouse model assessed as improvement in glucose homeostasis at 20 mg/kg, po treated prior to glucose addition measured after 15 to 120 mins by IPGTT; type: functional, organism-based
# Summary of the method: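 Mice fasted 16 h; baseline tail-vein glucose read by glucometer. Glucose given i.p. at 2 g/kg (C57BL/6J) or 1 g/kg (db/db).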
# [9] = target: Free fatty acid receptor 1 (Homo sapiens) (UniProt O14842); test: Agonist activity at GPR40 (unknown origin) expressed in HEK293 cells harboring luc2P/NFAT-RE plasmid at 10 uM after 6 to 8 hrs by luciferase reporter gene assay; type: cell-based; summary of the method: as §1
# Chain of Free fatty acid receptor 1 (Homo sapiens) (O14842 whole entry): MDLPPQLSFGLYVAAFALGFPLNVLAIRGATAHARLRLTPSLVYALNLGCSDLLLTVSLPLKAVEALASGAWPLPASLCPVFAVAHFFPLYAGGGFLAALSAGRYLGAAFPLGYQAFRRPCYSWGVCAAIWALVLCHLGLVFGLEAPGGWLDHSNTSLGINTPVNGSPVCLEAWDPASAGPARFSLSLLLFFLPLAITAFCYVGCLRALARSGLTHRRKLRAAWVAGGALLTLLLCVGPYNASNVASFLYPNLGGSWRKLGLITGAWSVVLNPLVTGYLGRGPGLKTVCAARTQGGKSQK
# Mus musculus [10] = test: Anorexic effect in 12 hrs fasted db/db-induced obese C57BL/6J mouse model assessed as reduction in cumulative food intake at 20 mg/kg, po pretreated for 30 mins followed by food addition measured after 4 hrs relative to control; type: functional; design: scale not given: the % may be the effect or the level left
# Summary of the method: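 Mice starved 12 h (8:00 am to 8:00 pm) with water available, then housed singly. Compound given orally in 5% gum acacia in normal saline; vehicle group received the same. Cumulative food intake measured over 4 h of the night phase (9:00 pm to 1:00 am), starting 30 min after dosing. Antagonism arms: imitet 5 mg/kg i.p. 30 min before compound, or α-methyl-DL-histidine 20 mg/kg i.p. 2 h before.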
# [11] = target: Histamine H4 receptor (Homo sapiens) (UniProt Q9H3N8); test: Agonist activity at recombinant human Gi-coupled H4 receptor expressed in HEK293T cells assessed as inhibition of forskolin-stimulated cAMP accumulation at 10 uM preincubated for 10 to 15 followed by forskolin-stimulation by Glo-sensor assay; type: functional, cell-based
# Chain of Histamine H4 receptor (Homo sapiens) (Q9H3N8 whole entry): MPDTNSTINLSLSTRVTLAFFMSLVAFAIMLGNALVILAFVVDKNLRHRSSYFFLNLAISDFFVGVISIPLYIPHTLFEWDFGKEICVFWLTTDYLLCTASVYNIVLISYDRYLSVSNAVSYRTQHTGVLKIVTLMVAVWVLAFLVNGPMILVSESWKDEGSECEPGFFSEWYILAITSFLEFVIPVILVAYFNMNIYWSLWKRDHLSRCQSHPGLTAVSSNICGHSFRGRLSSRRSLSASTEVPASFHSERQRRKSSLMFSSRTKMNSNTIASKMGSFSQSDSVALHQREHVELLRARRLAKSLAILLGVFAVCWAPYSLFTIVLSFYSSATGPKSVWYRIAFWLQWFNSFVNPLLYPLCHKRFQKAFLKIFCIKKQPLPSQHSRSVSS
# [12] = target: D(3) dopamine receptor (Homo sapiens) (UniProt P35462); test: Antagonist activity at D3 receptor (unknown origin)
# Chain of D(3) dopamine receptor (Homo sapiens) (P35462 whole entry): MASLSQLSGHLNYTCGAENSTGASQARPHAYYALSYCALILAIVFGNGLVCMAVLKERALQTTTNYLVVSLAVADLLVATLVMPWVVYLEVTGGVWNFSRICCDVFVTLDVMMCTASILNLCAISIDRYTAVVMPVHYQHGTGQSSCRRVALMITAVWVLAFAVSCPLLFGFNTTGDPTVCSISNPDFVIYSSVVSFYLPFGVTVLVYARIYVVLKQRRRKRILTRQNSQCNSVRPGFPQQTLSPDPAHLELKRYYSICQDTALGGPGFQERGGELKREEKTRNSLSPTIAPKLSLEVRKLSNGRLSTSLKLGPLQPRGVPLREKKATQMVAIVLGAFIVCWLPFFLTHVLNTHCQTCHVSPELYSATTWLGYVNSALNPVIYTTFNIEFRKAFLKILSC
# Mus musculus [13] = test: Anti-obesity activity in 16 hrs fasted db/db-induced obese C57BL/6J mouse model assessed as change in blood HDL level at 20 mg/kg, po measured after 6 weeks; type: functional, organism-based
# Mus musculus [14] = test: Anorexic effect in high fat diet-induced obese C57BL/6J mouse model assessed as reduction in cumulative food intake at 10 mg/kg, po pretreated for 30 mins followed by food addition measured after 4 hrs relative to control; type: functional; design: scale not given: the % may be the effect or the level left
# Summary of the method: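 Male C57BL/6J mice on high-fat diet, starved 12 h (8 am–8 pm) with water available, housed singly. Oral dose in 5% gum acacia in normal saline, vehicle group alongside. Food given 30 min after dosing, and cumulative intake measured over the 4 h night phase (9 pm–1 am). One-way ANOVA with Newman-Keuls test.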
# [15] = target: T1, Muscarinic acetylcholine receptor M5 (Homo sapiens); test: Agonist activity at M5R (unknown origin) expressed in HEK293 cells harboring luc2P/NFAT-RE plasmid at 10 uM after 6 to 8 hrs by luciferase reporter gene assay; type: cell-based; summary of the method: as §1
smiles,measurement,setting,value
COc1ccc(-c2nc(N)nc3c2CCCC3C)cc1 (racemic),inhibition,[1],inactive
same,fraction unbound,[2],0.0424
same,Activity,Mus musculus [3],Active
same,inhibition,[4],inactive
same,inhibition,[5],inactive
same,inhibition,[6],inactive
same,inhibition,[7],inactive
same,Activity,Mus musculus [8],Active
same,Activity,[9],inactive
same,Activity,Mus musculus [10],33%
same,Activity,[11],inactive
same,inhibition,[12],inactive
same,Activity,Mus musculus [13],inactive
same,Activity,Mus musculus [14],26%
same,Activity,[15],inactive
